Data set [1] concerns the target Histamine H1 receptor (Homo sapiens) (UniProt P35367). The experiment in a line: Agonist activity at histamine H1 receptor (unknown origin) at 10 uM. In outline: (§1)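 Primary screen, agonist and antagonist modes, each receptor tested separately. Compounds at 10 µM in triplicate; response taken as % inhibition or stimulation relative to control. Compounds giving at least 50% effect were then run over 10 µM to 10 pM to obtain EC50/IC50.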

The subject of data set [2] is Mus musculus. In words: Analgesic activity in C57BL/6J mouse assessed as tail withdrawal latency at 10 mg/kg measured after 30 mins in presence of KOR antagonist norBNI by tail flick test. Format: functional, organism-based. In short, it runs like this: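 Male C57BL/6J mice (5-6/group) received norBNI 10 mg/kg i.p. 30 min before test compound at 10 mg/kg i.p. Tail withdrawal latency in 52 ± 0.5°C water was measured at the 30 min time point, three readings, by a blinded observer.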
In general terms: Thermal pain tests record how soon the animal reacts.

The target in data set [3] is T1, Mu-type opioid receptor (Homo sapiens, UniProt P35372). The conditions noted are these: HEK-293T, at 10 µM.
Data set [4] deals with T2, D(2) dopamine receptor (Homo sapiens, UniProt P14416). In words: Antagonist activity at dopamine D2 receptor (unknown origin) at 10 uM. In short, it runs like this:
as §1

The target in data set [5] is T2, D(2) dopamine receptor. In words: Agonist activity at dopamine D2 receptor (unknown origin) at 10 uM. In short, it runs like this: as §1
In data set [6] the test system is Mus musculus. The experiment in a line: Analgesic activity in C57BL/6J mouse assessed as tail withdrawal latency at 10 mg/kg by tail flick test. It counts as functional, organism-based. In outline:
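Male C57BL/6J mice, 6-8 weeks, 22-25 g; 5-6 per group. Dosed 10 mg/kg i.p. Distal third of tail immersed in 52 ± 0.5°C water; latency recorded three times per time point by a blinded observer. Latency expressed as % of baseline taken 15 min before dosing, followed over time; area under curve also calculated.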

Data set [7] addresses Delta-type opioid receptor (Homo sapiens) (UniProt P41143). In words: Agonist activity at recombinant human DOR expressed in HEK293T cells assessed as inhibition of forskolin-stimulated cAMP level at 10 uM preincubated for 15 to 20 mins followed by forskolin addition by GloSensor assay relative to control. It counts as functional, cell-based. The conditions noted are these: HEK-293T. In short, it runs like this: (§2)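 HEK293T transiently co-transfected (calcium phosphate) with DOR or MOR plus pGloSensor-22F. Cells were loaded with luciferin in HBSS/20 mM HEPES pH 7.4 for 90 min, then given compound in triplicate for 15-20 min at 37°C. Forskolin added (final 10 µM); luminescence read. cAMP signal normalized to forskolin-alone control.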
In general terms: Cyclic AMP is a second messenger, typically raised through Gs and lowered through Gi signalling.

The target of data set [8] is Histamine H1 receptor (Homo sapiens) (UniProt P35367). The experiment in a line: Antagonist activity at histamine H1 receptor (unknown origin) at 10 uM. In short, it runs like this:
as §1

Data set [9] concerns the target T1, Mu-type opioid receptor. The experiment in a line: Agonist activity at recombinant human MOR expressed in HEK293T cells assessed as inhibition of forskolin-stimulated cAMP level at 10 uM preincubated for 15 to 20 mins followed by forskolin addition by GloSensor assay relative to control. It counts as functional, cell-based. Particulars: HEK-293T. In outline:
as §2

The target in data set [10] is Kappa-type opioid receptor (Homo sapiens, UniProt P41145). The experiment in a line: Agonist activity at recombinant human KOR expressed in HEK293T cells assessed as inhibition of forskolin-stimulated cAMP level preincubated for 15 to 20 mins followed by forskolin addition by GloSensor assay. Format: functional, cell-based, HEK-293T. In short, it runs like this:
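HEK293T transiently transfected with hKOR plus GloSensor-22F plasmid. Compounds (10 µM to 10 pM, triplicate) added for 15-20 min at 37°C, then forskolin added (final 10 µM). Luminescence of live cells normalized to % forskolin-alone control. IC50 from non-linear regression; two independent experiments.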

For data set [11], the target named is Delta-type opioid receptor (Homo sapiens) (UniProt P41143). The experiment in a line: Antagonist activity at recombinant human DOR expressed in HEK293T cells assessed as reduction in DADLE-induced inhibition of forskolin-stimulated cAMP level at 10 uM preincubated for 15 to 20 mins followed by DADLE and forskolin addition by GloSensor assay relative to control. It counts as functional, cell-based. The conditions noted are these: HEK-293T. In outline: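 HEK293T transiently expressing DOR plus GloSensor-22F were given compound in triplicate for 15-20 min at 37°C. DADLE (1 µM) was then added, followed by forskolin (10 µM); luminescence read. Signal normalized to % control (agonist + forskolin).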

The structures appear in SMILES notation. Active and inactive are the calls of the source. No cut-off for these calls is given here.

Sequence of Delta-type opioid receptor (Homo sapiens) (P41143 whole entry): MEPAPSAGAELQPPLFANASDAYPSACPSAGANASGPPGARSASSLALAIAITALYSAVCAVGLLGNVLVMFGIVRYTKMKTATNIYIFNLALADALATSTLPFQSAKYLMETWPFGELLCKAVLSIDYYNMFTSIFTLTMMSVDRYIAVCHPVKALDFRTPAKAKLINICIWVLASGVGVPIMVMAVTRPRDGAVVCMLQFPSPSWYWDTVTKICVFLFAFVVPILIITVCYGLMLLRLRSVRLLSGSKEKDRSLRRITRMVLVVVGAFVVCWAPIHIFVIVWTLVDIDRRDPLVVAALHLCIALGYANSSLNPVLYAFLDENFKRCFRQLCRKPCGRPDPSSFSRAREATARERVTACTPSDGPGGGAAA
T1 sequence (P35372 whole entry): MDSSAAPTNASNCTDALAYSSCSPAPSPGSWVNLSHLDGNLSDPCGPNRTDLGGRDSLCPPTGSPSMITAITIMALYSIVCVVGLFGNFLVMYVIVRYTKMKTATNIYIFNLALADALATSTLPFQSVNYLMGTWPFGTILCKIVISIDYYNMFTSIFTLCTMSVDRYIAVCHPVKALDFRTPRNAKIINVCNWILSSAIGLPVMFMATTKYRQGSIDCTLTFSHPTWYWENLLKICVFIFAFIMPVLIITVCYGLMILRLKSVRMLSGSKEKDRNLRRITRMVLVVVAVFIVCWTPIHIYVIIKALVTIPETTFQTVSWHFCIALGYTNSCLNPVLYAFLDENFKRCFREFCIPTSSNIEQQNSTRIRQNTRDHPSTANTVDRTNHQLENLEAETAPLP
T2 sequence (P14416 whole entry): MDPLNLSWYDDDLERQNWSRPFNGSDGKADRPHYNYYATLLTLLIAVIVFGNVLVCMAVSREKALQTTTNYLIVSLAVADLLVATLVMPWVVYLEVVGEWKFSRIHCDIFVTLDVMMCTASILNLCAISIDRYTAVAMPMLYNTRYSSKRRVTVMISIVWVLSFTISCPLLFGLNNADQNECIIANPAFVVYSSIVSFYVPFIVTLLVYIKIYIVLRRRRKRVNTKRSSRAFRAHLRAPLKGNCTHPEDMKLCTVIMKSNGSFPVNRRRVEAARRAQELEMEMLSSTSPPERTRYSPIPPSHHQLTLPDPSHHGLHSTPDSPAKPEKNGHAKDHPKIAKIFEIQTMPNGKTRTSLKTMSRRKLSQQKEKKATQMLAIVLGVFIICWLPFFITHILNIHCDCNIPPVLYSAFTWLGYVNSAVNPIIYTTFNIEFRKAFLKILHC
Sequence of Histamine H1 receptor (Homo sapiens) (P35367 whole entry): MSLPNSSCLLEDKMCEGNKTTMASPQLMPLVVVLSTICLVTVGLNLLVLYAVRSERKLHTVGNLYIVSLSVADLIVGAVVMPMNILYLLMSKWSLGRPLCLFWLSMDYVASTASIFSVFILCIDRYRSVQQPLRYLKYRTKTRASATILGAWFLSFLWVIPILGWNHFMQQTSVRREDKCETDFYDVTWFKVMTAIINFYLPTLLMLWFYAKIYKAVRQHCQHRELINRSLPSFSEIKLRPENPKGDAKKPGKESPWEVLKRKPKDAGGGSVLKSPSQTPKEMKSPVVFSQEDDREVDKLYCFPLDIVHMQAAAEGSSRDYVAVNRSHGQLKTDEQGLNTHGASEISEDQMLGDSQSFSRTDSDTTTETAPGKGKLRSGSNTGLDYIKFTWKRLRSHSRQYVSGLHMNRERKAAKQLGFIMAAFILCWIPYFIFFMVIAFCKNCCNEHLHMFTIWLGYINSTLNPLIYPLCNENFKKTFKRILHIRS
Sequence of Kappa-type opioid receptor (P41145 whole entry): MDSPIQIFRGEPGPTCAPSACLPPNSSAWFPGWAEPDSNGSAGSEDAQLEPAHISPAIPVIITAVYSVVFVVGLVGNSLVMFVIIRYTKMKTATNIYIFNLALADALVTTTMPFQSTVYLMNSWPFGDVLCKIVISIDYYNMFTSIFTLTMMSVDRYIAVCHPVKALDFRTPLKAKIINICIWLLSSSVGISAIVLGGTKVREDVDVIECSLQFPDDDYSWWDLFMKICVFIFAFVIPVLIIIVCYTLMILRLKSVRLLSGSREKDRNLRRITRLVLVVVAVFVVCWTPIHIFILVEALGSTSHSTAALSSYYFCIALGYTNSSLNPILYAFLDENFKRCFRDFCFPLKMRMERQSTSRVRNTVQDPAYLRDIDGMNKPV

In the case of `O=C(O)/C(=C/c1ccccc1)CN1CCN(c2cccc(Cl)c2Cl)CC1`, the outcome (in data set [1]; in the data set on Mus musculus [2]) was inactive. For the same molecule, the inhibition entry (on Mu-type opioid receptor [3]; in [7]; in data set [8]; on Mu-type opioid receptor [9]; in [11]) was “inactive” throughout. Moreover, the “inhibition (INH)” value against D(2) dopamine receptor [4] is “Not Active”. The Activity result on D(2) dopamine receptor [5] was “Not Active”; in the data set on Mus musculus [6], “Dose-dependent effect”. Besides, the IC50 in data set [10] (read-out: IC50) was 800 nM; in data set [10] (read-out: pIC50 (converted)), 716 to 813 nM.

The values are drawn from ChEMBL document CHEMBL4038325, “Opioid Receptor Modulators with a Cinnamyl Group” (J Med Chem, 2017).
